Read-outs that look alike come from different tables or passages of the source.

Experiment [1] deals with W60dA human recombinant thrombin (Homo sapiens, UniProt P00734, W413A). Nature of the experiment: HPLC-based kinetic assay of FXIII. The following applies: W60dA thrombin relative to WT thrombin. It counts as biochemical.
Experiment [2] addresses Y60aA human recombinant thrombin (Homo sapiens, UniProt P00734, Y410A). Nature of the experiment: HPLC-based kinetic assay of FXIII. The following applies: Y60aA thrombin relative to WT thrombin. It counts as biochemical.
For experiment [3], the target named is T1, L99A human recombinant thrombin (Homo sapiens, UniProt P00734, L459A). The following applies: ref [37], cited from earlier work.
The target of experiment [4] is T2, W215A human recombinant thrombin (Homo sapiens, UniProt P00734, W590A). The following applies: W215A thrombin relative to WT thrombin; ref [37]; cited from earlier work.
The target of experiment [5] is T3, E217A human recombinant thrombin (Homo sapiens, UniProt P00734, E592A). The following applies: E217A thrombin relative to WT thrombin; ref [37]; cited from earlier work.
The target of experiment [6] is T2, W215A human recombinant thrombin. The experiment in a line: HPLC-based kinetic assay of FXIII. Type of experiment: biochemical. The following applies: W215A thrombin relative to WT thrombin.
Experiment [7] concerns the target T1, L99A human recombinant thrombin. The experiment in a line: HPLC-based kinetic assay of FXIII. Type of experiment: biochemical. The following applies: L99A thrombin relative to WT thrombin.
For experiment [8], the target named is T3, E217A human recombinant thrombin. Nature of the experiment: HPLC-based kinetic assay of FXIII. Type of experiment: biochemical. The following applies: E217A thrombin relative to WT thrombin. The method, boiled down:
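Recombinant human E217A thrombin (over 90% active by hirudin titration) at 33.6 or 78.4 nM depending on peptide, acting on acetylated/amidated FXIII (28–41) segment peptides at 100–3000 μM. Conditions: 50 mM H3PO4, 100 mM NaCl, 0.1% PEG, pH 7.4, 25 °C. Timed aliquots quenched in 12.5% H3PO4. FXIII (28–37) product measured by RP-HPLC against a calibration curve.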

As to “Ac-TVELQGVVPRGVNL-NH2 [FXIII (28–41) V34 AP]”, the decrease in kcat in experiment [1] is reported as 3 fold; in experiment [3] (L99A thrombin relative to WT thrombin), 3 fold; in experiment [5], no more than 2 fold. The “increase in Km” value is reported as 2 fold in experiment [2] and 3–4 fold in experiment [5]. In addition, in experiment [3] (L99A thrombin, relative to WT thrombin or across the V34X series), the “Km and kcat (in words)” value was “highest Km values of the IIa L99A series”. In experiment [4], the “decrease in kcat/Km” value is reported as 4 fold.

With “Ac-TVELQGLVPRGVNL-amide (Ac-TVELQGLVPRGVNL-NH2) [FXIII (28–41) V34L AP]”, the results for the “increase in Km” value in experiment [2] and in experiment [5] were 2 fold and 3–4 fold, respectively. Besides, the decrease in kcat in experiment [5] is on record as no more than 2 fold.

Consider “Ac-TVELQGPVPRGVNL-NH2 [FXIII (28–41) V34P AP]”, for which the decrease in kcat in experiment [1] is reported as 1.3 fold; in experiment [6] it was 2 fold.

For “Ac-TVELQGFVPRGVNL-NH2 [FXIII (28–41) V34F AP]”, in experiment [1], the “Km (in words)” value is “comparable to that of WT thrombin”. Also, the decrease in kcat worked out at 4 fold in experiment [1], 2 fold in experiment [7] and 3 fold in experiment [6]. Besides, in experiment [6], the “decrease in kcat/Km” value is listed as 3 fold. Further, the loss in kcat in experiment [8] turned out to be 2 fold.

(Values after article PMC3645320 (Biochimica et biophysica acta, 2011).)
